The test system of one series is MV4-11. Nature of the series: Growth inhibition of human MV4-11 cells. It counts as functional.
Series [1] can be described thus: Half life in rat at 0.2 mg/kg, iv. It counts as ADME, organism-based. Conditions: in vivo. The method, boiled down:
(§1)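 Rats received a single IV dose of 0.2 mg/kg, given either as a discrete dose or within an IV cassette study. Reported parameters were plasma clearance CLp (mL/min/kg), T1/2, and volume of distribution at steady state Vss (L/kg).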

A short description of series [2]: Unbound fraction in mouse plasma. It counts as ADME, cell-free. The method, boiled down:
(§2)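 Plasma protein binding was determined in human, rat or mouse plasma and reported as the fraction unbound (fu).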

The nature of series [3]: Intrinsic clearance in human liver microsomes. It counts as ADME. Conditions: read-out: CLH. A general note: Microsomes from liver hold many membrane-bound enzymes, among them those of drug oxidation.
Series [4] in a line: Unbound fraction in human plasma. It counts as ADME, cell-free. The method, boiled down:
as §2

The nature of series [5]: Intrinsic clearance in rat liver microsomes. It counts as ADME. Conditions: read-out: CLH.
Series [6] is described as follows: Plasma clearance in rat at 0.2 mg/kg, iv. It counts as ADME, organism-based. The method, boiled down:
as §1

Series [7] is described as follows: Volume of distribution at steady state in rat at 0.2 mg/kg, iv. It counts as ADME, organism-based. Conditions: in vivo, read-out: Vdss. The method, boiled down: as §1
Series [8] in a line: Unbound fraction in rat plasma. It counts as ADME, cell-free. An outline of the steps: as §2
Series [9] in a line: Drug level in rat hepatic S9 fraction treated with compound 10b assessed as compound formation. It counts as ADME, tissue-based, Liver.
The target of series [10] is Menin/Histone-lysine N-methyltransferase MLL (Homo sapiens, UniProt O00255). Nature of the series: Inhibition of menin-MLL1 interaction (unknown origin) incubated for 1 hr by fluorescein and Texas Red labeled MBM1 based fluorescence polarization assay. It counts as protein assay.
Chain of Menin/Histone-lysine N-methyltransferase MLL (O00255 whole entry): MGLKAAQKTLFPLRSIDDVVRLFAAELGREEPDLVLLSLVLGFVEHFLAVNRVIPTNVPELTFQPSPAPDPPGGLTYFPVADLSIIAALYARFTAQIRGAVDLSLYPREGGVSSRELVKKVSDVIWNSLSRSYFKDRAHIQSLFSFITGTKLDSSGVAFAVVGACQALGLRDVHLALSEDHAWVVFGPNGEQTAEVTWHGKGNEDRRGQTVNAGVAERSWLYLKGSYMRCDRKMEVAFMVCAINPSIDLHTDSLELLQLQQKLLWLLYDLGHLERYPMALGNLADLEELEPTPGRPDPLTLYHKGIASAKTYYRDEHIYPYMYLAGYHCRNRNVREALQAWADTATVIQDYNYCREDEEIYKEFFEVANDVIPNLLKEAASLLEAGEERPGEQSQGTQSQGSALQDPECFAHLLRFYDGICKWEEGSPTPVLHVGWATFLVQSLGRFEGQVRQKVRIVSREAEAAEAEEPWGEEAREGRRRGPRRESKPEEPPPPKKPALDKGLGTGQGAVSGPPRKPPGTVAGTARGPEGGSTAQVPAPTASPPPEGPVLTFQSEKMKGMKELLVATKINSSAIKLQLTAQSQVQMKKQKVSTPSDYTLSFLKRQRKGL
Chain of Menin/Histone-lysine N-methyltransferase MLL (Q03164 1-2718 partner limits assumed): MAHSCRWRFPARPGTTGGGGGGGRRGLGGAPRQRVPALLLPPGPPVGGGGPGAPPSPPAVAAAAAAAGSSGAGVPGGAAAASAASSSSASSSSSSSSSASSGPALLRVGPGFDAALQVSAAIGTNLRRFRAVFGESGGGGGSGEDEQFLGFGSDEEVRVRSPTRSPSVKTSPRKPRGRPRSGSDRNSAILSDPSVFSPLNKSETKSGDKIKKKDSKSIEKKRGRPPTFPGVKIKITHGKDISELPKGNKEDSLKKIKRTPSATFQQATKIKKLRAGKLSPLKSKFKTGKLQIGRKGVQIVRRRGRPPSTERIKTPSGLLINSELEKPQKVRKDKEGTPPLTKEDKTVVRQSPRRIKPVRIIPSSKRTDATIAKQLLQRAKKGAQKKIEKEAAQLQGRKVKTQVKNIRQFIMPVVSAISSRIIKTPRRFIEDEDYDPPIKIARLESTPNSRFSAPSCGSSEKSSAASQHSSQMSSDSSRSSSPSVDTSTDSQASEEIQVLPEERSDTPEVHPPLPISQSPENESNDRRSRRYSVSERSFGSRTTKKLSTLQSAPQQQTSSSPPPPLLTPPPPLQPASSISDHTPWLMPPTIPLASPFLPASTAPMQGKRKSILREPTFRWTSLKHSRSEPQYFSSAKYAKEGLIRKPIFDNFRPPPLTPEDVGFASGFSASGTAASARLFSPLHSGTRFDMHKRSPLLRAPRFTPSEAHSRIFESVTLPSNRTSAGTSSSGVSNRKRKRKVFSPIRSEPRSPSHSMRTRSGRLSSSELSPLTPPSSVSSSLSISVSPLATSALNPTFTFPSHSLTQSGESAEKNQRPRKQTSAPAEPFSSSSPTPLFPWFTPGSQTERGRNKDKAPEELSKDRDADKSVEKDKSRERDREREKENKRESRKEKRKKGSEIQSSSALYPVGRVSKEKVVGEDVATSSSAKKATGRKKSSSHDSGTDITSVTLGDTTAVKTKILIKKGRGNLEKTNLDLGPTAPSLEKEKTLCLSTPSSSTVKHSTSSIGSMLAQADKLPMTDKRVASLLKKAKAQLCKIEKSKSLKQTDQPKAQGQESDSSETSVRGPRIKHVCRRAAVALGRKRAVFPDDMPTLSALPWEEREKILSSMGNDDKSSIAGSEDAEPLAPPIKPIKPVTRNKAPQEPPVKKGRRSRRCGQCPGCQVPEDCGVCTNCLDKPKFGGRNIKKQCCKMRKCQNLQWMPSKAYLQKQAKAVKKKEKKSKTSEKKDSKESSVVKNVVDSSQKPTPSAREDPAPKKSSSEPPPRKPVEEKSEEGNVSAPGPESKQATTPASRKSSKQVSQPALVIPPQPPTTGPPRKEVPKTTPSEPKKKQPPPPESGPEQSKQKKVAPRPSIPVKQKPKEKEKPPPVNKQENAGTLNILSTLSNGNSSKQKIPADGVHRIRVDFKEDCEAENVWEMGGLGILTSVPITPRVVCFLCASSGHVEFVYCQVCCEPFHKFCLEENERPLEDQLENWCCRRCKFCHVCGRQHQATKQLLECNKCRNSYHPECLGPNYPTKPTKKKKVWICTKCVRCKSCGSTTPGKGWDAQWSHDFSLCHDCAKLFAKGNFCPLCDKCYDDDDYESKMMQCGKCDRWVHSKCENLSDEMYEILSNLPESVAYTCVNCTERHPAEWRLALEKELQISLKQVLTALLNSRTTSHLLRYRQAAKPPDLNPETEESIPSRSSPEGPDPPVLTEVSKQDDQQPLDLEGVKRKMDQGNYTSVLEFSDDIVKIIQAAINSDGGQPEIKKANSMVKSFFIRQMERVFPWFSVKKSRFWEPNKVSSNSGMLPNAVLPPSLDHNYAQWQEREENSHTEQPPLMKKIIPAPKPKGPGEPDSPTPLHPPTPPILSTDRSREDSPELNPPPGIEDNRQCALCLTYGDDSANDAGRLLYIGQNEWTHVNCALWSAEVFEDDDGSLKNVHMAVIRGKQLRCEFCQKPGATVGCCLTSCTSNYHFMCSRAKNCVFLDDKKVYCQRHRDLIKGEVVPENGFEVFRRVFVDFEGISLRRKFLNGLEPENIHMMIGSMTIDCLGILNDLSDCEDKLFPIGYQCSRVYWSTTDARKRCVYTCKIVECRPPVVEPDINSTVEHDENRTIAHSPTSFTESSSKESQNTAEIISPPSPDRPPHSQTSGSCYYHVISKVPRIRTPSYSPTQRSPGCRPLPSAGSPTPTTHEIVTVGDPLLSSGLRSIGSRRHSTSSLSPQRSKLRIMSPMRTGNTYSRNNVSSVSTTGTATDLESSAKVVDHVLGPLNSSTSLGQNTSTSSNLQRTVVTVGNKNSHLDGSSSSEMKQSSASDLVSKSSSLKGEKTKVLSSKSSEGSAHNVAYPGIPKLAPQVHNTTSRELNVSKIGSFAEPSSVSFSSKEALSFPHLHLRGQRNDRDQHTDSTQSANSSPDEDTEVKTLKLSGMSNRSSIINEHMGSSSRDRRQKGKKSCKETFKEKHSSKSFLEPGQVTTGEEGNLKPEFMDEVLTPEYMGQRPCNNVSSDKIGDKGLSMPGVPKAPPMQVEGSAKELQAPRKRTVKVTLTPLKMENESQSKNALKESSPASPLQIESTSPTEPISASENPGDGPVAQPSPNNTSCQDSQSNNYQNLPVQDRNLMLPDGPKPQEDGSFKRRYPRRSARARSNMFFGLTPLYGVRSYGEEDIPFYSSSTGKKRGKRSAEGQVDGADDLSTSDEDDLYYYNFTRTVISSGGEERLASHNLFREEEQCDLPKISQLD
Chain of Menin/Histone-lysine N-methyltransferase MLL (Q03164 2719-3969 partner limits assumed): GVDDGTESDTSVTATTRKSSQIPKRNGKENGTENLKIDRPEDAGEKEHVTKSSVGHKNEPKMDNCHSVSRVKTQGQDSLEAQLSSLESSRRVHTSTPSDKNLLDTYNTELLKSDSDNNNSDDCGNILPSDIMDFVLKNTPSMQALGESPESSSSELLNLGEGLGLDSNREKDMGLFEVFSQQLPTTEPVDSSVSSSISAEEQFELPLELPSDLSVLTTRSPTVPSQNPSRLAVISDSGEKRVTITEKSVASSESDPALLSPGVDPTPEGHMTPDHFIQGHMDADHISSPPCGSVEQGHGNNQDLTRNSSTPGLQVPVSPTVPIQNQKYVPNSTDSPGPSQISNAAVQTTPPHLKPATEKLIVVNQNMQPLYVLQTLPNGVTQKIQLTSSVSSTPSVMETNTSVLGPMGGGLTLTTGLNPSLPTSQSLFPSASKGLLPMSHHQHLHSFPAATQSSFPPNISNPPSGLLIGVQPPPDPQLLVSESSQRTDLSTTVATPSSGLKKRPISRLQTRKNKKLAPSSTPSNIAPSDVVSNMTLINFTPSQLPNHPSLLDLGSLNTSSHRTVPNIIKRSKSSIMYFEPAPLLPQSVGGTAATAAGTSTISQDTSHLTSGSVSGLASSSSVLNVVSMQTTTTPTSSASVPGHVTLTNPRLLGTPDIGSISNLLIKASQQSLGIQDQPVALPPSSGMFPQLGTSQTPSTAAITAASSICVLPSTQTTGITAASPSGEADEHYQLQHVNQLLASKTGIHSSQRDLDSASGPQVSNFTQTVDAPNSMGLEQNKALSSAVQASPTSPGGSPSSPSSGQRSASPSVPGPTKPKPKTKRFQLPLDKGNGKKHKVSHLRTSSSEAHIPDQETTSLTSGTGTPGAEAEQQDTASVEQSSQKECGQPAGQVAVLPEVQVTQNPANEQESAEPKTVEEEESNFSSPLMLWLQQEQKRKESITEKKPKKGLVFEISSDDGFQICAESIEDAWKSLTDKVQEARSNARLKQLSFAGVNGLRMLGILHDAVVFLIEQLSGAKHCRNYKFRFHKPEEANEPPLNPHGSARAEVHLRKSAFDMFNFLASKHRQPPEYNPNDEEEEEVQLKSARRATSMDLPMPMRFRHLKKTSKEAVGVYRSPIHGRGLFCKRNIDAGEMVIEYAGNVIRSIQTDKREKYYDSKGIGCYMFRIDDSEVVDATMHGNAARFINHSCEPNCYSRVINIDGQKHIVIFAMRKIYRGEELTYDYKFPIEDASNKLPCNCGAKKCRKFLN

Molecules are shown by their SMILES.

As to `CC1(C)CN=C(N2CCN(c3ncnc4sc(CC(F)(F)F)cc34)CC2)S1`, in the series with MV4-11, the GI50 is 3000 nM.
`N#Cc1ccc(OCCCN2CCC(C(O)(c3ccccc3)C3CCCC3)CC2)cc1` (stereo unspecified): in series [1], the half-life is 1.6 h. Moreover, the fraction unbound in series [2] worked out at 0.013; in series [4] it was 0.004. The CLint scaled is 124 mL/min/kg in series [3] and 919 mL/min/kg in series [5]. In series [6], this compound showed a clearance of 40 mL/min/kg. Moreover, in series [7], the Vd turned out to be 2.9 L/kg.
`NS(=O)(=O)c1ccc(OCCCN2CCC(C(O)(c3cccc(F)c3)c3nccs3)CC2)cc1` (stereo unspecified): in [1], the half-life was 1.4 h. The results for the fraction unbound in series [2], in series [4] and in series [8] were 0.166, 0.17 and 0.322, respectively. Besides, the CLint scaled was 50 mL/min/kg in [3] and 206 mL/min/kg in series [5]. This compound also gave a clearance in series [6] of 26 mL/min/kg. In addition, the Vd in [7] was determined as 4.4 L/kg.
With `O[C@](c1cccc(F)c1)(c1ccccn1)C1CCNCC1`, the Drug metabolism result in series [9] is on record as “metabolite_detected”.
On to `N#Cc1ccc(OCCCN2CCC(C(O)(c3nccs3)C3CCCC3)CC2)cc1` (stereo unspecified), for which the results for the fraction unbound in series [2] and in [4] were 0.192 and 0.117, respectively. Also, the CLint scaled in series [3] came out at 77.4 mL/min/kg; in series [5] it was 558 mL/min/kg.
Take `N#Cc1ccc(OCCCN2CCC(C(O)(c3cccc(F)c3)c3nccs3)CC2)cc1` (stereo unspecified): in [1], the half-life is 2.8 h. The compound also had an IC50 in series [10] of 460 nM. Besides, the figures for the CLint scaled in series [3] and in [5] were 69 mL/min/kg and 273 mL/min/kg, respectively. The fraction unbound in [4] was determined as 0.04; in series [8] it was 0.108. For the same compound, the clearance in [6] stood at 32 mL/min/kg. Moreover, the Vd in series [7] was 7.2 L/kg.
With `NS(=O)(=O)c1ccc(OCCCN2CCC(C(O)(c3ccccn3)C3CCCC3)CC2)cc1` (racemic), the half-life in series [1] is 0.2 h. The fraction unbound in [2] came to 0.342; in [4], 0.291. Besides, the figures for the CLint scaled in series [3] and in series [5] were 16.2 mL/min/kg and 271 mL/min/kg, respectively. In series [6], this compound registered a clearance of 293 mL/min/kg. The Vd in series [7] is 4.3 L/kg.

In general, GI50 refers to the concentration at which growth is held to half of that of the control. The low end stands for greater sensitivity of the cells, the high end for lower sensitivity of the cells. In general, half-life refers to the time needed for the level to fall by half in the phase considered. A higher half-life goes with slow decline. The fraction unbound is the share of the substance not bound to proteins or other matrix. A low value points to extensive binding. Broadly, the clearance is the rate of elimination divided by the concentration. By IC50 is commonly meant the concentration needed to halve the response being measured. Read a high IC50 as a need for much substance.

These data come from ChEMBL document CHEMBL3585303, “Progress towards small molecule menin-mixed lineage leukemia (MLL) interaction inhibitors with in vivo utility” (Bioorg Med Chem Lett, 2015).
